An excerpt weighted towards active compounds, which were near 3.7% of everything screened.
hERG rescue = hERG rescue from dofetilide block, primary screen, cell-based, CHO-hERG, FluxOR thallium flux, dofetilide IC70. Voltage-gated inwardly rectifying potassium channel KCNH2 (Homo sapiens), Q12809. dofetilide IC70 present. activation (rescue from dofetilide block), less the hit threshold, % at 10 µM. 0.51% of 310,000 active. AID 1511, 2009;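 active = activation above the mean of controls blocked by dofetilide plus 5 SD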;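 note: thallium influx through hERG after potassium depolarization seen as dye fluorescence rise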
Kir21 inh = inhibitors of mouse Kir2.1 inward-rectifier potassium channel; Inward rectifier potassium channel 2 (Mus musculus), P35561; HEK293-Kir2.1, FluxOR thallium flux fluorescence; stronger effect = lower value; B-score at 10 µM; 0.85% of 310,000 active; AID 1672, 2009;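 active = fluorescence ratio B-score at or below minus 3 SD of library scores, with starting-brightness B-score within 2 SD, cut at about -4.2 in these data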;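 note: channel flux triggered by added potassium and thallium sulfate stimulus; B-score of peak minus minimum fluorescence over baseline after thallium stimulus; more negative B-score means stronger Kir2.1 block with less thallium influx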
KCNK3 block = human KCNK3 channel inhibitors, primary screen, CHO cells, FluxOR thallium flux, B-score | Potassium channel subfamily K member 3 (Homo sapiens), O14649 | FluxOR fluorescence; stronger effect = lower value | B-score at 10 µM | 0.84% of 340,000 active | AID 602410, 2012;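 active = B-score under library mean minus 4 SD, starting fluorescence ratio at most library mean plus 5 SD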;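 note: more negative B-score means stronger inhibition of thallium flux through KCNK3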
Target sequence (O14649 whole entry, looked up): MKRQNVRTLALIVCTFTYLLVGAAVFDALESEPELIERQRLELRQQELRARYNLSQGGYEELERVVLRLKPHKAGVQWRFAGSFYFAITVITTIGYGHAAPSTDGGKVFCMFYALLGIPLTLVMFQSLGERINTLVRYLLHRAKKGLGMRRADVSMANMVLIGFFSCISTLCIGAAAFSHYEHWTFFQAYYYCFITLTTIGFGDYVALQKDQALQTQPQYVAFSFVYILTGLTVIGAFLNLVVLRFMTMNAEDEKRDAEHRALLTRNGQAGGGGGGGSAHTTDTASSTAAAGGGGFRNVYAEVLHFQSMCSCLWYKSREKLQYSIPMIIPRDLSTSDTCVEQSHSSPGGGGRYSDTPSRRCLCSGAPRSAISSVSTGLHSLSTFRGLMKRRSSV
KCNK9 block = KCNK9 potassium channel inhibitors, primary screen, HEK293 cells, thallium flux. Potassium channel subfamily K member 9 (Homo sapiens), Q9NPC2. FluxOR thallium flux fluorescence; stronger effect = lower value. B-score at 10 µM. 1.2% of 310,000 active. AID 488922, 2010;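 active = ratio B-score over 3 SD below the library mean, with starting fluorescence within 5 SD of its mean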;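 note: negative B-score means less thallium flux so channel inhibition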
KCNQ1 act = potentiators or activators of KCNQ1 channel, primary screen, cell-based, thallium flux, high-throughput | Potassium voltage-gated channel subfamily KQT member 1 (Homo sapiens), P51787 | CHO-K1 KCNQ1, thallium flux FluxOR fluorescence; stronger effect = higher value | B-score at 10 µM | 0.35% of 310,000 active;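 active = fluorescence ratio B-score, a plate-corrected score, at least three library SD, with initial intensity B-score within 5 SD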
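Assay system: CHO-K1 cells stably expressing KCNQ1; Medium: assay buffer with matched DMSO; Also added: K+/Tl+ depolarizing stimulus; Dosing: single dose; Timing: dye 90 min, compound 20 min, room temperature; Measured by: kinetic FluxOR thallium fluorescence, 10-s 1-Hz baseline, 110-s post-stimulus read; Read-out: peak-minus-minimum fluorescence over initial fluorescence, negative-control normalized, B-scored.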
KCNQ1 block = inhibitors of human KCNQ1 channel, primary screen, cell-based, thallium flux, high-throughput | AID 2642, 2010 | 1.3% of 310,000 active | Potassium voltage-gated channel subfamily KQT member 1 (Homo sapiens), P51787 | B-score at 10 µM | CHO-K1 KCNQ1, FluxOR thallium flux fluorescence; stronger effect = higher value;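 active = compounds whose thallium flux B-score, printed positive for inhibition, exceeds three library SD while starting fluorescence stays within three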;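 note: channel opened by potassium depolarization with thallium stimulus after 20 min compound exposure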
Of the large screens only hits and unclear results are named; the others gave an inactive call.

CCCc1cc(-c2nc(-c3ccc(Cl)cc3)cs2)ccn1	KCNK9 block -6.61
CC(C)c1ccc(CNc2ccc([N+](=O)[O-])cn2)cc1	KCNQ1 block 7
CC(O)Cc1cn([C@@H](CCCCN)C(=O)N2CCNCC2)nn1 (some centres undefined)	KCNQ1 act 19
COc1ccc(S(=O)(=O)N(C)c2ccccc2)c2cccnc12	Kir21 inh -5.1
COc1ccc(CCNC(=S)NC2CCN(Cc3ccccc3)CC2)cc1	none
O=C(CN1CCC(C(=O)c2ccc3c(c2)OCCO3)CC1)NCc1ccccc1	none
COc1ccc2c(c1)sc(N)[n+]2Cc1cc(C)cc2cccnc12	Kir21 inh -4.53
Cc1cccc(S(=O)(=O)Nc2cccc3c2C(=O)c2ccccc2-3)c1	KCNQ1 act 9
NNC(=O)C(=O)/C=C1\NC2(CCCC2)Cc2ccccc21	none
CSc1ncc(-c2ccc(Cl)cc2)[nH]1	none
COC(=O)NCC(C)OC(=O)Nc1cccc(Cl)c1 (centres undefined)	none
COc1cc2c(cc1NC(=S)Nc1cccc3ccccc13)oc1ccccc12	none
CCCn1c(=O)[nH]c(=O)c2c1nc(-c1ccc(OC)c(Br)c1)n2CCOC	none
O=C(Nc1cccc(C(F)(F)F)c1)C(SCCO)c1ccccc1 (centres undefined)	KCNK9 block -7.45
Cn1ccnc1SCC(=O)Nc1cccc(C(F)(F)F)c1	none
CCOc1cc(/C=N/O)cc(Br)c1OCC(=O)NCc1ccccc1	none
Cc1ccc(/C=C/C(=O)C2C(=O)c3ccccc3C2=O)cc1	hERG rescue 24.8, KCNQ1 act 20
O=[N+]([O-])c1cccc(S(=O)(=O)N/N=C/c2ccc(O)cc2)c1	none
Cc1ccc(NC(=O)COc2ccccc2C(=O)NCc2ccccc2)cc1	none (no result: hERG rescue, Kir21 inh, KCNK9 block, KCNQ1 act, KCNQ1 block)
Cc1cc(C)n(-c2nc3ccccc3n3cnnc23)n1	none
CCC(C(=O)OC(C)C(=O)Nc1ccc(Cl)cn1)c1ccccc1 (centres undefined)	Kir21 inh -5.77
O=C(/C=C/c1cn(CC(O)CN2CCOCC2)c2ccccc12)c1cccs1 (centres undefined)	KCNQ1 block 6 (no result: KCNK3 block)
Cc1cc(NC(=O)CSc2nnc(-c3ccc([N+](=O)[O-])cc3)o2)no1	none
Cc1ccc(C(C)C)c(OCC(=O)NN=C(CCl)CCl)c1	none (no result: KCNK3 block)
CCc1ccccc1NC(=O)NCc1ccc2c(c1)OCO2	none
CCOc1ccc2[nH]c(=O)c(CN(Cc3cccs3)C(CC)c3nnnn3C(C)(C)CC)cc2c1 (centres undefined)	none
C=Cn1cc[n+](CC(=O)c2ccc(Br)s2)c1	none
Cn1c(=O)c2c(nc(N/N=C/c3ccc(OC(=O)c4ccco4)cc3)n2Cc2ccccc2Cl)n(C)c1=O	KCNQ1 block 7
CC(C)=CCC/C(C)=C/CCC(C)NCCN1CCNCC1 (centres undefined)	Kir21 inh -7.4 (no result: KCNK3 block)
CCOCCCNc1nc2c(C)cccn2c(=O)c1/C=C1\SC(=S)N(C(C)CC)C1=O (centres undefined)	KCNQ1 block 7
COC(=O)C1=C(C)N(c2cccc(OC)c2)C(=O)/C1=C\c1ccco1	KCNK9 block -7.3
N#Cc1ccc(/C=C/C(=O)c2cccnc2)cc1	Kir21 inh -8.99, KCNQ1 block 6
Cc1ccc(NS(=O)(=O)c2cc([N+](=O)[O-])ccc2NNC(=S)Nc2cc(C)ccc2C)c(C)c1	KCNQ1 block 6
Cc1cc(C)c(C)c(S(=O)(=O)NCc2cccnc2)c1C	Kir21 inh -4.7
CCOc1ccc(S(=O)(=O)Nc2nc3ccccc3nc2-n2ccc(=NC(=O)c3ccccc3C)cc2)cc1	none
